Values after ≈ are worked out from the molar mass of the structure shown.
Key:
[1] = Thermodynamic solubility of the compound in pH 6.8 phosphate buffer after 24 hrs by HPLC analysis; assay type: physicochemical; conditions: read-out: Therm_solubility
How it was run: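 Excess solid in pH 6.8 phosphate buffer was shaken 24 h at 25 °C and centrifuged (3000 and 11000 rpm, 10 min). Supernatant was diluted in 50% aqueous acetonitrile and quantified by reversed-phase HPLC (0.1% phosphoric acid/acetonitrile, 40 °C column, UV 210 nm).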

[2] = Drug metabolism in human liver microsomes assessed per mg protein after 15 mins; assay type: ADME, microsome; conditions: read-out: Drug metabolism
How it was run: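 Compound was incubated 15 min with human liver microsomes at 1 mg protein/mL; the value is reported as percent metabolized.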

[3] = molecular target: T1, Glucose-dependent insulinotropic receptor (Homo sapiens, UniProt Q8TDV5); assay: Agonist activity at human GPR119 expressed in Flp-In-T-Rex-HEK293 cells assessed as stimulation of cAMP level measured after 30 mins by HTRF assay; assay type: functional, cell-based
T1 sequence (Q8TDV5 whole entry): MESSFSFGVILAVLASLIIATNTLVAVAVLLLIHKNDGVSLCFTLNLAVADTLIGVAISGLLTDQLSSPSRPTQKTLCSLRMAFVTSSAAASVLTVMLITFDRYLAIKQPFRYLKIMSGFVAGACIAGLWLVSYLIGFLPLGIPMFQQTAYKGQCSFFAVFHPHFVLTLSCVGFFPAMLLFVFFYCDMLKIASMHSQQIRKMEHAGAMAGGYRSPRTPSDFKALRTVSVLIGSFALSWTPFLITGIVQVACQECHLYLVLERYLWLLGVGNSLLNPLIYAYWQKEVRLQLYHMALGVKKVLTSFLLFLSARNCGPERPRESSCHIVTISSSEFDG
How it was run: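 Flp-In-T-Rex-HEK293 cells overexpressing human GPR119 were induced with tetracycline for 24 h, then seeded at 5000 cells/well in DMEM with 1 mM IBMX and 0.01% BSA. Cells were exposed to compound for 30 min at 37 °C, and cAMP was read by HTRF (HiRange kit). Basal cAMP was subtracted, and EC50 is the concentration giving 50% of maximal response on dose-response curves.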

[4] = Clearance in Sprague-Dawley rat at 3 mg/kg, iv administered as single dose by LC-MS/MS analysis; assay type: ADME, organism-based; conditions: in vivo
How it was run: (§1)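 Fasted male Sprague-Dawley rats received a single dose, either 3 mg/kg iv in 20% 2-hydroxypropyl-β-cyclodextrin or 10 mg/kg orally in 0.5% methylcellulose with 0.1% Tween80. Tail-vein blood was taken at each time point and spun to plasma. Analyte was quantified by LC-MS/MS, and parameters were derived by non-compartmental analysis.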

[5] = Volume of distribution at steady state in Sprague-Dawley rat at 3 mg/kg, iv administered as single dose by LC-MS/MS analysis; assay type: ADME, organism-based; conditions: in vivo, read-out: Vdss; how it was run: as §1
[6] = Half life in Sprague-Dawley rat at 3 mg/kg, iv administered as single dose by LC-MS/MS analysis; assay type: ADME, organism-based; conditions: in vivo; how it was run: as §1
[7] = AUC (0 to infinity) in Sprague-Dawley rat at 10 mg/kg, po administered as single dose by LC-MS/MS analysis; assay type: ADME, organism-based; parameters: dose 10 mg/kg, route oral, time infinity; conditions: in vivo; how it was run: as §1
[8] = Oral bioavailability in Sprague-Dawley rat at 10 mg/kg administered as single dose by LC-MS/MS analysis; assay type: ADME, organism-based; conditions: in vivo; how it was run: as §1
[9] = Permeability of the compound at pH 6.2 by PAMPA; assay type: physicochemical; conditions: read-out: permeability

Row | SMILES | solubility thermodynamic at 24 h [1] | EC50 [3] | other results
1 | CC(C)(OC(=O)N1CCC(n2ncc3cc(-c4ccc(S(C)(=O)=O)cc4)ncc32)CC1)C(F)F | 0.28 µM (≈ 0.138 µg/mL) | – | –
2 | CCNC(=O)c1cc(F)c(-c2cc3cnn(C4CCN(C(=O)OC(C)C)CC4)c3cn2)cc1F | 2.84 µM (≈ 1.34 µg/mL) | – | metabolised at 0.25 h [2]: 12.4%
3 | CCc1cnc(N2CCC(n3ncc4cc(-c5ccc(S(C)(=O)=O)cc5)ncc43)CC2)nc1 | 0.26 µM (≈ 0.12 µg/mL) | – | –
4 | CC(C)OC(=O)N1CCC(n2nnc3cc(-c4cc(F)c(C(=O)N5CCC5)cc4F)ncc32)CC1 | 2.7 µM (≈ 1.31 µg/mL) | 61 nM | metabolised at 0.25 h [2]: 5.4%
5 | CCc1cnc(N2CCC(n3nnc4cc(-c5ccc(S(C)(=O)=O)c(F)c5)ncc43)CC2)nc1 | < 0.15 µM | 9 nM | –
6 | CCNC(=O)c1ccc(-c2cc3nnn(C4CCN(c5ncc(CC)cn5)CC4)c3cn2)c(C(F)(F)F)c1 | 1.2 µM (≈ 0.629 µg/mL) | 60 nM | –
7 | CCNC(=O)c1ccc(-c2cc3nnn(C4CCN(c5ncc(CC)cn5)CC4)c3cn2)cc1C(F)(F)F | 0.51 µM (≈ 0.268 µg/mL) | 39 nM | –
8 | CCNC(=O)c1cc(F)c(-c2cc3nnn(C4CCN(C(=O)OC(C)C)CC4)c3cn2)cc1F | 5.5 µM (≈ 2.6 µg/mL) | 37 nM | metabolised at 0.25 h [2]: 11%
9 | CCNC(=O)c1cc(F)c(-c2cc3nnn(C4CCN(c5ncc(CC)cn5)CC4)c3cn2)cc1F | 0.24 µM (≈ 0.118 µg/mL) | 2 nM | –
10 | CCc1cnc(N2CCC(n3ncc4cc(-c5ccc(S(C)(=O)=O)cc5)c(C)cc43)CC2)nc1 | – | 70 nM | –
11 | CCNC(=O)c1ccc(-c2cc3nnn(C4CCN(c5ncc(CC)cn5)CC4)c3cn2)c(C)c1 | < 0.09 µM | 19 nM | –
12 | CCc1cnc(N2CCC(n3nnc4cc(-c5ccc(S(C)(=O)=O)cc5)ccc43)CC2)nc1 | < 0.13 µM | 31 nM | –
13 | CC(C)NC(=O)c1cc(F)c(-c2cc3nnn(C4CCN(C(=O)OC(C)C)CC4)c3cn2)cc1F | 0.84 µM (≈ 0.409 µg/mL) | 33 nM | –
14 | CCNC(=O)c1ccc(-c2cc3nnn(C4CCN(c5ncc(CC)cn5)CC4)c3cn2)cc1C | 1.79 µM (≈ 0.842 µg/mL) | 18 nM | –
15 | CCc1cnc(N2CCC(n3ncc4c(C)c(-c5ccc(S(C)(=O)=O)cc5)ccc43)CC2)nc1 | – | 3420 nM | –

Further lines, with some results ahead:

Row | solubility thermodynamic at 24 h [1] | EC50 [3] | SMILES | other results
16 | 1.51 µM (≈ 0.668 µg/mL) | – | CC(C)OC(=O)N1CCC(n2ncc3cc(-c4ccc(S(C)(=O)=O)cc4)ncc32)CC1 | –
17 | 1.18 µM (≈ 0.539 µg/mL) | – | CC(C)COC(=O)N1CCC(n2ncc3cc(-c4ccc(S(C)(=O)=O)cc4)ncc32)CC1 | –
18 | 0.28 µM (≈ 0.13 µg/mL) | 21 nM | CCc1cnc(N2CCC(n3nnc4cc(-c5ccc(S(C)(=O)=O)cc5)ncc43)CC2)nc1 | –
19 | 5.01 µM (≈ 2.43 µg/mL) | 27 nM | CCNC(=O)c1c(C)cc(-c2cc3nnn(C4CCN(c5ncc(CC)cn5)CC4)c3cn2)cc1C | –
20 | < 0.16 µM | 18 nM | CCNC(=O)c1ccc(-c2cc3nnn(C4CCN(c5ncc(CC)cn5)CC4)c3cn2)cc1Cl | –
21 | – | 10 nM | CCNC(=O)c1ccc(-c2cc3nnn(C4CCN(c5ncc(CC)cn5)CC4)c3cn2)c(F)c1F | –
22 | < 0.11 µM | 14 nM | CCc1cnc(N2CCC(n3ncc4cc(-c5ccc(S(C)(=O)=O)cc5)ccc43)CC2)nc1 | –
23 | 15.9 µM (≈ 7.93 µg/mL) | 65 nM | CC(C)OC(=O)N1CCC(n2nnc3cc(-c4cc(F)c(C(=O)N5CCCC5)cc4F)ncc32)CC1 | clearance [4]: 27.2 mL/min/kg; Vd [5]: 0.557 L/kg; half-life [6]: 14.5 min; AUC(0-inf) [7]: 1030 ng·h/mL; bioavailability [8]: 16.7%; Papp [9]: 97 ×10⁻⁶ cm/s; metabolised at 0.25 h [2]: 9.3%
24 | < 0.12 µM | 7 nM | CCc1cnc(N2CCC(n3nnc4cc(-c5ccc(S(C)(=O)=O)cc5F)ncc43)CC2)nc1 | –
25 | 0.24 µM (≈ 0.118 µg/mL) | 13 nM | CCNC(=O)c1ccc(-c2cc3nnn(C4CCN(c5ncc(CC)cn5)CC4)c3cn2)c(Cl)c1 | –
26 | 1.86 µM (≈ 0.901 µg/mL) | 83 nM | CCNC(=O)c1cc(C)c(-c2cc3nnn(C4CCN(c5ncc(CC)cn5)CC4)c3cn2)c(C)c1 | –
27 | – | 15 nM | CCNC(=O)c1ccc(-c2cc3nnn(C4CCN(c5ncc(CC)cn5)CC4)c3cn2)c(F)c1 | –
